Results reported in ChEMBL document CHEMBL1123304 (J Med Chem, 1986).

Assays:
[1] = organism: Mus musculus; assay: Amphetamine induced motility in mice; format: functional
[2] = molecular target: Sodium-dependent dopamine transporter (Rattus norvegicus) (UniProt P23977); assay: Inhibitory activity against inducing stereotypy in rats; format: functional
Procedure, shortened: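 Male CFY (Sprague-Dawley) rats. Animals showing stereotypy were placed in an activity meter. Doses giving 5 times control motility were determined. Minimum effective dose, sc.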

[3] = test system: Mus musculus; assay: Dose influencing (+/-) the spontaneous motility in mice, administered intraperitoneally (ip); format: functional
Procedure, shortened: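 CFLP male mice, 10/group. Spontaneous motility recorded in a circuit-closing apparatus, no amphetamine. Compounds given 15 or 30 min before testing. Vehicle controls. Minimum dose raising (+) or lowering (−) motility, ip.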

[4] = test system: Mus musculus; assay: Inhibition of tetrabenazine ptosis in mice (sc).; format: functional
[5] = organism: Mus musculus; assay: Inhibitory activity against reserpine hypothermia in mice.; format: functional
Procedure, shortened: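 Mice (male CFLP, 18–22 g, 10/group) given reserpine 1 mg/kg ip 3 h before testing. Rectal temperature read with a thermistor probe. Compounds given sc 15 or 30 min before testing. Minimum effective dose.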

[6] = Lethal effect was determined in mice; format: ADME, organism-based; settings: mouse, in vivo
Procedure, shortened: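 Male CFLP (Swiss) mice, 18–22 g, dosed sc. Vehicle was physiological saline, with Tween-80 added for some compounds in this determination; controls received the solvent. LD50 in mg/kg determined.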

[7] = organism: Felis catus; assay: Compound was tested for potentiating the dopamine-induced hypotension in cats.; format: functional
[8] = test system: Mus musculus; assay: Inhibitory activity against tetrabenazine catalepsy in mice (sc); format: functional

Chain of Sodium-dependent dopamine transporter (Rattus norvegicus) (P23977 whole entry): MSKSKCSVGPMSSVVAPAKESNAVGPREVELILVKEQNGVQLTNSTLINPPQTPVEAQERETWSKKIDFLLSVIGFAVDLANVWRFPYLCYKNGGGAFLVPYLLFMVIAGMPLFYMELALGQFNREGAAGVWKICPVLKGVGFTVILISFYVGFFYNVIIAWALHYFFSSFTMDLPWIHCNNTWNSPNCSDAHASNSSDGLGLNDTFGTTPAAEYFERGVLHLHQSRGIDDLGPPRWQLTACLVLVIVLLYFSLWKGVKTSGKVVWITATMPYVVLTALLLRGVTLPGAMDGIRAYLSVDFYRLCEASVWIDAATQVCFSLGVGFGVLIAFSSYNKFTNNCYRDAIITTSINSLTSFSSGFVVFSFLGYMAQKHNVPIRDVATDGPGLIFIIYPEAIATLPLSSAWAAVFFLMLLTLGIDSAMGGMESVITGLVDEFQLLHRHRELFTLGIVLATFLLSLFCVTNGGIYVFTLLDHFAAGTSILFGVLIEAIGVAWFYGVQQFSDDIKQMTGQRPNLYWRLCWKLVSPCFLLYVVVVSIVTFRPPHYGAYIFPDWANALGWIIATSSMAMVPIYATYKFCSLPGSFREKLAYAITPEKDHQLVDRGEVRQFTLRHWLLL

Row | SMILES | EDmin [1] [mg/kg] | EDmin [2] [mg/kg] | EDmin [3] [mg/kg] | ED50 [4] [mg/kg] | EDmin [5] [mg/kg] | LD50 [6] [mg/kg] | EDmin [7] [mg/kg] | ED50 [8] [mg/kg]
1 | CCCNC(=O)Nc1cccc2c1CN(C)CC2c1ccccc1 (stereo not given) | 80 | > 83 | >80 | > 80 | >60 | 455 | 10 | > 80
2 | CCNCCC(=O)Nc1cccc2c1CN(C)CC2c1ccccc1 (stereo not given) | >160 | 134 | 160 | > 160 | 200 | 720 | 4 | > 200
3 | CN1Cc2c(N)cccc2C(c2ccc(F)cc2)C1 (stereo not given) | 10 | – | 5 | 0.25 | 2 | 222 | 0.2 | ~3.6
4 | CN1Cc2c(NC(=O)CN3CCCC3)cccc2C(c2ccccc2)C1 (stereo not given) | >120 | 52.4 | 120 | ~25 | 50 | 380 | 3 | 39
5 | CCNCC(=O)Nc1cccc2c1CN(C)CC2c1ccc(C)cc1 (stereo not given) | >10 | > 83 | 10 | 5.6 | 20 | 320 | 1.5 | ~45
6 | CCNC(=O)Nc1cccc2c1CN(C)CC2c1ccccc1 (stereo not given) | 40 | > 83 | 80 | 54 | 40 | 290 | 6 | 80
7 | CCCCNCCC(=O)Nc1cccc2c1CN(C)CC2c1ccccc1 (stereo not given) | >80 | > 83 | >80 | 74 | >40 | 292 | >5 | ~46
8 | CCOC(=O)Nc1cccc2c1CN(C)CC2c1ccccc1 (stereo not given) | 4 | > 12.8 | >8 | ~4 | 2 | 71 | – | 3.2
9 | CCCCNCC(=O)Nc1cccc2c1CN(C)CC2c1ccc(C)cc1 (stereo not given) | >10 | 52.4 | 5 | ~2.5 | 10 | 320 | 1 | 34
10 | CCCCNC(=O)Nc1cccc2c1CN(C)CC2c1ccccc1 (stereo not given) | 80 | > 83 | 80 | 23 | >40 | 430 | 2 | ~40
11 | CC(C)NCCC(=O)Nc1cccc2c1CN(C)CC2c1ccccc1 (stereo not given) | 160 | > 83 | 160 | ~125 | 200 | 900 | 2 | 150
12 | CCOC(=O)Nc1cccc2c1CN(C)CC2c1ccc(F)cc1 (stereo not given) | 5 | 8 | 20 | 3.3 | 10 | 255 | 2 | 3.5
13 | CCNCC(=O)Nc1cccc2c1CN(C)CC2c1ccccc1 (stereo not given) | >30 | 52.4 | >60 | – | 60 | 320 | 2 | 47
14 | CCCCOC(=O)Nc1cccc2c1CN(C)CC2c1ccccc1 (stereo not given) | >5 | 20.5 | 5 | 2.6 | 20 | 180 | 2 | 4
15 | CN1Cc2c(NC(=O)OCc3ccccc3)cccc2C(c2ccccc2)C1 (stereo not given) | 100 | 12 | 100 | 16 | 20 | > 1000 | >5 | ~15
16 | CC(C)c1ccc(C2CN(C)Cc3c(N)cccc32)cc1 (stereo not given) | 80 | – | 80 | 68 | 50 | 1100 | 2 | > 80
17 | CCCCNC(=O)Nc1cccc2c1CN(C)CC2c1ccc(Cl)cc1 (stereo not given) | >30 | 134 | 15 | 15 | >100 | > 1000 | 3 | 44
18 | CN1Cc2c(NC(=O)CN3CCOCC3)cccc2C(c2ccccc2)C1 (stereo not given) | 60 | 83 | 60 | – | 20 | 295 | 3 | 39
19 | CCNCC(=O)Nc1cccc2c1CN(C)CC2c1ccc(Cl)cc1 (stereo not given) | >20 | 32.8 | 20 | 6.4 | 5 | 325 | 0.5 | 24
20 | CCCCNC(=O)Nc1cccc2c1CN(C)CC2c1ccc(C)cc1 (stereo not given) | 20 | 83 | 20 | ~15 | 20 | > 1200 | >5 | 40
21 | CC(C)NCC(=O)Nc1cccc2c1CN(C)CC2c1ccccc1 (stereo not given) | >30 | > 52.4 | 30 | – | 20 | 300 | 1 | 14
22 | CCCCNCC(=O)Nc1cccc2c1CN(C)CC2c1ccc(Cl)cc1 (stereo not given) | >20 | 32.8 | >20 | 3.9 | 5 | 320 | 0.5 | 13.5
23 | CN1Cc2c(NC(=O)CN3CCCCC3)cccc2C(c2ccccc2)C1 (stereo not given) | >60 | > 83 | >100 | – | 20 | 520 | 3.5 | ~65
24 | CN1Cc2c(N)cccc2C(c2ccc(Cl)cc2)C1 (stereo not given) | 5 | – | 10 | 1.1 | 2 | 240 | – | 1.6
25 | CCCCNCC(=O)Nc1cccc2c1CN(C)CC2c1ccccc1 (stereo not given) | >30 | 32.8 | 15 | – | >40 | 240 | 2 | 32
